Tests used:
[1] = biological target: Mitogen-activated protein kinase 14 (Homo sapiens, UniProt Q16539); experiment: Inhibition of N-terminus FLAG-tagged p38alpha expressed in baculovirus expression system using [gamma-33P]-ATP measured after 60 mins by scintillation counting
[2] = biological target: Mitogen-activated protein kinase kinase kinase 5 (Homo sapiens, UniProt Q99683); experiment: Inhibition of N-terminus FLAG-tagged ASK1 expressed in baculovirus expression system using [gamma-33P]-ATP measured after 60 mins by scintillation counting
[3] = biological target: Mast/stem cell growth factor receptor Kit (Homo sapiens, UniProt P10721); experiment: Inhibition of c-kit using ATP measured after 20 mins
[4] = biological target: Fibroblast growth factor receptor 1 (Homo sapiens, UniProt P11362); experiment: Inhibition of FGFR1 using ATP preincubated with compound for 5 mins measured after 10 mins
[5] = biological target: Vascular endothelial growth factor receptor 2 (Homo sapiens, UniProt P35968); experiment: Inhibition of N-terminus FLAG-tagged VEGFR2 expressed using baculovirus infection system after 10 mins
CYP3A4 = CYP3A4 (Homo sapiens, UniProt P08684); experiment: Inhibition of CYP3A4 at 10 uM after 15 mins; assay type: ADME
[6] = biological target: Serine/threonine-protein kinase PLK1 (Homo sapiens, UniProt P53350); experiment: Inhibition of N-terminus FLAG-tagged PLK1 expressed in baculovirus expression system using [gamma-33P]-ATP measured after 60 mins by scintillation counting
[7] = biological target: Serine/threonine-protein kinase B-raf (Homo sapiens, UniProt P15056); experiment: Inhibition of N-terminus FLAG-tagged B-raf expressed in baculovirus expression system using [gamma-33P]-ATP measured after 60 mins by scintillation counting
[8] = biological target: Vascular endothelial growth factor receptor 1 (Homo sapiens, UniProt P17948); experiment: Inhibition of VEGFR1 using ATP preincubated with compound for 5 mins measured after 5 mins
CAL-27 = experiment: Antitumor activity against human CAL27 cells overexpressing EGFR gene xenografted in nude mouse assessed as tumor growth regression at 100 mg/kg, po BID for 14 days relative to control; assay type: functional
Procedure, shortened: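 CAL27 human head and neck cancer (EGFR-overexpressing) xenografts in mice were dosed orally at 100 mg/kg. Efficacy was expressed as tumor/control ratio (T/C) against vehicle control.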

[9] = biological target: Platelet-derived growth factor receptor alpha (Homo sapiens, UniProt P16234); experiment: Inhibition of PDGFRalpha using ATP measured after 30 mins
[10] = biological target: Inhibitor of nuclear factor kappa-B kinase subunit beta (Homo sapiens, UniProt O14920); experiment: Inhibition of C-terminus FLAG-tagged IKKbeta expressed in baculovirus expression system using [gamma-33P]-ATP measured after 30 mins by scintillation counting
[11] = biological target: Receptor tyrosine-protein kinase erbB-4 (Homo sapiens, UniProt Q15303); experiment: Inhibition of N-terminus peptide-tagged human recombinant HER4 expressed using baculovirus infection system using [gamma-33P]-ATP preincubated with compound for 5 mins measured after 10 mins by scintillation counting
Focal adhesion kinase 1 = Focal adhesion kinase 1 (Homo sapiens, UniProt Q05397); experiment: Inhibition of FAK using ATP measured after 60 mins
[12] = biological target: Dual specificity mitogen-activated protein kinase kinase 1 (Homo sapiens, UniProt Q02750); experiment: Inhibition of N-terminus GST -fused MEK1 expressed using baculovirus infection system using [gamma-33P]ATP preincubated with compound for 5 mins measured after 30 mins by scintillation counting
[13] = Metabolic stability in mouse liver microsomes at 1 umol/L after 20 mins by HPLC analysis; assay type: ADME, Microsome; settings: read-out: Stability
[14] = Antitumor activity against human 4-1ST cells overexpressing HER2 gene xenografted in nude mouse assessed as tumor growth regression at 50 mg/kg, po BID for 14 days relative to control; assay type: functional
Procedure, shortened: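 Oral dosing at 50 mg/kg in mice bearing 4-1ST (HER2-overexpressing) tumor xenografts. Efficacy was expressed as tumor/control ratio (T/C). Significance versus control at day 14 was tested by one-tailed Shirley–Williams test.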

[15] = biological target: Cytoplasmic tyrosine-protein kinase BMX (Homo sapiens, UniProt P51813); experiment: Inhibition of BMX using ATP measured after 10 mins
[16] = biological target: Proto-oncogene tyrosine-protein kinase Src (Homo sapiens, UniProt P12931); experiment: Inhibition of Src using ATP preincubated with compound for 5 mins measured after 10 mins
[17] = biological target: Tyrosine-protein kinase CSK (Homo sapiens, UniProt P41240); experiment: Inhibition of CSK using ATP preincubated with compound for 5 mins measured after 10 mins
BT-474 = experiment: Growth inhibition of human BT474 cells overexpressing HER2 gene after 5 days; assay type: functional; settings: BT-474, 120 h
[18] = biological target: Mitogen-activated protein kinase kinase kinase 1 (Homo sapiens, UniProt Q13233); experiment: Inhibition of C-terminus FLAG-tagged MEKK1 expressed in baculovirus expression system using [gamma-33P]-ATP measured after 60 mins by scintillation counting
Aurora kinase B = Aurora kinase B (Homo sapiens, UniProt Q96GD4); experiment: Inhibition of N-terminal 6xHis tagged Aurora B kinase expressed using baculovirus expression system using [gamma-33P]ATP
[19] = biological target: Dual specificity protein kinase TTK (Homo sapiens, UniProt P33981); experiment: Inhibition of N-terminus FLAG-tagged TTK expressed in baculovirus expression system using [gamma-33P]-ATP measured after 60 mins by scintillation counting
[20] = biological target: Fibroblast growth factor receptor 3 (Homo sapiens, UniProt P22607); experiment: Inhibition of FGFR3 using ATP preincubated with compound for 5 mins measured after 10 mins
[21] = biological target: Protein kinase C theta type (Homo sapiens, UniProt Q04759); experiment: Inhibition of N-terminus FLAG-tagged PKCtheta expressed in baculovirus expression system using [gamma-33P]-ATP measured after 60 mins by scintillation counting
Angiopoietin-1 receptor = Angiopoietin-1 receptor (Homo sapiens, UniProt Q02763); experiment: Inhibition of TIE2 using ATP preincubated with compound for 5 mins measured after 10 mins
[22] = biological target: Platelet-derived growth factor receptor beta (Homo sapiens, UniProt P09619); experiment: Inhibition of PDGFRbeta using ATP measured after 60 mins
[23] = biological target: Insulin-like growth factor 1 receptor (Homo sapiens, UniProt P08069); experiment: Inhibition of IGFR1 using ATP measured after 20 mins
[24] = biological target: Dual specificity mitogen-activated protein kinase kinase 5 (Homo sapiens, UniProt Q13163); experiment: Inhibition of N-terminus FLAG-tagged MEK5 expressed in baculovirus expression system using [gamma-33P]-ATP measured after 30 mins by scintillation counting
[25] = biological target: Hepatocyte growth factor receptor (Homo sapiens, UniProt P08581); experiment: Inhibition of c-Met using ATP preincubated with compound for 5 mins measured after 10 mins
[26] = biological target: Tyrosine-protein kinase Lck (Homo sapiens, UniProt P06239); experiment: Inhibition of LCK using ATP preincubated with compound for 5 mins measured after 30 mins
[27] = Metabolic stability in human liver microsomes at 1 umol/L after 20 mins by HPLC analysis; assay type: ADME, Microsome; settings: read-out: Stability
[28] = biological target: Receptor tyrosine-protein kinase erbB-2 (Homo sapiens, UniProt P04626); experiment: Inhibition of N-terminus peptide-tagged human recombinant HER2 expressed using baculovirus infection system using [gamma-33P]-ATP preincubated with compound for 5 mins measured after 10 mins by scintillation counting
[29] = biological target: Mitogen-activated protein kinase 8 (Homo sapiens, UniProt P45983); experiment: Inhibition of N-terminus FLAG-tagged JNK1 expressed in baculovirus expression system using [gamma-33P]-ATP measured after 60 mins by scintillation counting
[30] = biological target: Glycogen synthase kinase-3 beta (Homo sapiens, UniProt P49841); experiment: Inhibition of N-terminus FLAG-tagged GSK3beta expressed in baculovirus expression system using [gamma-33P]-ATP measured after 30 mins by scintillation counting
[31] = biological target: T1, Tyrosine-protein kinase Lyn (Homo sapiens, UniProt P07948); experiment: Inhibition of Lyn A using ATP preincubated with compound for 5 mins measured after 10 mins
[32] = biological target: Mitogen-activated protein kinase 3 (Homo sapiens, UniProt P27361); experiment: Inhibition of N-terminus FLAG-tagged Erk1 expressed in baculovirus expression system using [gamma-33P]-ATP measured after 60 mins by scintillation counting
[33] = biological target: Tyrosine-protein kinase ZAP-70 (Homo sapiens, UniProt P43403); experiment: Inhibition of ZAP70 using ATP measured after 10 mins
[34] = biological target: T1, Tyrosine-protein kinase Lyn; experiment: Inhibition of Lyn B using ATP preincubated with compound for 5 mins measured after 10 mins

T1 sequence (P07948 whole entry): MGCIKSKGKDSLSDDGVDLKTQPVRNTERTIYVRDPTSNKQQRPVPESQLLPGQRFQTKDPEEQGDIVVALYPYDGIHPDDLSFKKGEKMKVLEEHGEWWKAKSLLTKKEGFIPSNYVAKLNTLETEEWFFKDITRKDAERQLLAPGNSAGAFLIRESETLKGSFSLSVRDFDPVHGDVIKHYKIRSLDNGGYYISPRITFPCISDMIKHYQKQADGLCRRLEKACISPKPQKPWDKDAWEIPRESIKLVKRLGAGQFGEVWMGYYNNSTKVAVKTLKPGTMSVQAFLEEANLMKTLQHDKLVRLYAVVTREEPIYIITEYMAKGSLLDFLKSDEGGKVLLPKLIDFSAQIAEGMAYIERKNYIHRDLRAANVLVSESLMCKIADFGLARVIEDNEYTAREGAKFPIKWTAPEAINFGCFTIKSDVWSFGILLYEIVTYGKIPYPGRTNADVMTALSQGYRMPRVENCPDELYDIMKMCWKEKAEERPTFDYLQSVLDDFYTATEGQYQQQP
Chain of Serine/threonine-protein kinase PLK1 (P53350 whole entry): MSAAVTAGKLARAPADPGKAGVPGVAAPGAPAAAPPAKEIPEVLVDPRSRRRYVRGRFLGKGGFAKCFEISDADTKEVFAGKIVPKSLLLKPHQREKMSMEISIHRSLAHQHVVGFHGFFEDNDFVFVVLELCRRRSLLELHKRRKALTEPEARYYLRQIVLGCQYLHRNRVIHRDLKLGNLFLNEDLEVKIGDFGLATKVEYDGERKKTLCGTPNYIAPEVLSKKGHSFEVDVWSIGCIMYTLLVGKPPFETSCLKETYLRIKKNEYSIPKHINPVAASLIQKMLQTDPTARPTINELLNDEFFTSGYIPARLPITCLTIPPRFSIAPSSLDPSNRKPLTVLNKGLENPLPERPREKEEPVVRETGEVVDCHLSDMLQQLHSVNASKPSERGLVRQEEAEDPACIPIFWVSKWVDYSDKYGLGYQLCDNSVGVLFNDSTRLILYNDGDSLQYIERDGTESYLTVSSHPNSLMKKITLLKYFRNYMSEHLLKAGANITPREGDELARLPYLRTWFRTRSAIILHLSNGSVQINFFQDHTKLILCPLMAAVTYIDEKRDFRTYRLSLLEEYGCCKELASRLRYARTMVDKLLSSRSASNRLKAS
Chain of Mitogen-activated protein kinase 3 (P27361 whole entry): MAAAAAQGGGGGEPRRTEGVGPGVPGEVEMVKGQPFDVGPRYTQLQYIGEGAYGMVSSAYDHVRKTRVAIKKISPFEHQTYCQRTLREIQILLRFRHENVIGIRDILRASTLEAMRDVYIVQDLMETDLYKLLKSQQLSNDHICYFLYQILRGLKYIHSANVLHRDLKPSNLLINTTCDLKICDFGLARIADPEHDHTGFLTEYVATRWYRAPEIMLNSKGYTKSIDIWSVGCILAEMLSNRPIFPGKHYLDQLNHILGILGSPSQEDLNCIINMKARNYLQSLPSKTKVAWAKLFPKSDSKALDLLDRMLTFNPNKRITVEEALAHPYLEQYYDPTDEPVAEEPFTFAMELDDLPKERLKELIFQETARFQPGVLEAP
Chain of Cytoplasmic tyrosine-protein kinase BMX (P51813 whole entry): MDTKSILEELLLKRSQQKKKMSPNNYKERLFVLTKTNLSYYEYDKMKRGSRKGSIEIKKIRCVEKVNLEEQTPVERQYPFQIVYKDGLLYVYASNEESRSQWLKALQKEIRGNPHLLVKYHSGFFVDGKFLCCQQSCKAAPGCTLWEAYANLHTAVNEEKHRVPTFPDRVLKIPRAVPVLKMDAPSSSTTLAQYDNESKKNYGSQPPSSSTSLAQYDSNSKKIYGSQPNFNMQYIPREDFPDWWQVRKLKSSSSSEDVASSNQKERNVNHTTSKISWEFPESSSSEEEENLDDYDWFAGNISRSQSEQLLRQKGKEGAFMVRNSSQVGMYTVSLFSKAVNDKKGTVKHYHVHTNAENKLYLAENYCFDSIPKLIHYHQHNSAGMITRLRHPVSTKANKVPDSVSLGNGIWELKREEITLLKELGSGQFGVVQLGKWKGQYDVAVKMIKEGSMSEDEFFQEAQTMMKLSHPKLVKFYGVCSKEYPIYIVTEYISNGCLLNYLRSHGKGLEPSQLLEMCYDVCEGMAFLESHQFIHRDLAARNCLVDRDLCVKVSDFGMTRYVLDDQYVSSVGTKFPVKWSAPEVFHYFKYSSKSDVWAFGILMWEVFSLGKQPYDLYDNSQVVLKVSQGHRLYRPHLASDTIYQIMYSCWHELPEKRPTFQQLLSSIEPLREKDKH
Chain of Focal adhesion kinase 1 (Q05397 whole entry, the tested form may be a part): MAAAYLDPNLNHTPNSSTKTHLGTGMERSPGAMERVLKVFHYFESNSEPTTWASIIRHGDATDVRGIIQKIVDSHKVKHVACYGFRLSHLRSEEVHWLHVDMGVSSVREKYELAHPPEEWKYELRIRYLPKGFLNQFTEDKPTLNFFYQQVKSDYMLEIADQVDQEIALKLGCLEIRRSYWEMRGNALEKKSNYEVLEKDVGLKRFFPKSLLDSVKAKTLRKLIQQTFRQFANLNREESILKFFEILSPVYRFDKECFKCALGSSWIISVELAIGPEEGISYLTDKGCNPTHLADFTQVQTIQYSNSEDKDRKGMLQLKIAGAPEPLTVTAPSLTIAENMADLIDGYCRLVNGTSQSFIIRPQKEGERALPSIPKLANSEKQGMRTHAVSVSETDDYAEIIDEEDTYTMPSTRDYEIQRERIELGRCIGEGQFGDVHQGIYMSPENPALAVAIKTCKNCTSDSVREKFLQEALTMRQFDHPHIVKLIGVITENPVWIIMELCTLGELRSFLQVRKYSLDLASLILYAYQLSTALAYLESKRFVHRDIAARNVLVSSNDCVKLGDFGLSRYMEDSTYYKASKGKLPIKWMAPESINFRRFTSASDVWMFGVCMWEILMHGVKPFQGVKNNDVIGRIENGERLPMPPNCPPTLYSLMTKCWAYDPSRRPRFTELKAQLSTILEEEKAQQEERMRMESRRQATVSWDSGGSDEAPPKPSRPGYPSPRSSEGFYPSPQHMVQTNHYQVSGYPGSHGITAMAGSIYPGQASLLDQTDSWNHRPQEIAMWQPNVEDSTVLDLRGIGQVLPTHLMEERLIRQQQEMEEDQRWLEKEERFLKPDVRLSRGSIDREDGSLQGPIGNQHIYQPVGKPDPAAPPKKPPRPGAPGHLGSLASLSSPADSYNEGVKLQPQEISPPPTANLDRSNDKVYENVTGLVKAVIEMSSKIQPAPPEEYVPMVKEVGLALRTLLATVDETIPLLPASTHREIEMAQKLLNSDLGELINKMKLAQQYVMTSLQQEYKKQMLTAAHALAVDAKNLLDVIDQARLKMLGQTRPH
Chain of Aurora kinase B (Q96GD4 whole entry): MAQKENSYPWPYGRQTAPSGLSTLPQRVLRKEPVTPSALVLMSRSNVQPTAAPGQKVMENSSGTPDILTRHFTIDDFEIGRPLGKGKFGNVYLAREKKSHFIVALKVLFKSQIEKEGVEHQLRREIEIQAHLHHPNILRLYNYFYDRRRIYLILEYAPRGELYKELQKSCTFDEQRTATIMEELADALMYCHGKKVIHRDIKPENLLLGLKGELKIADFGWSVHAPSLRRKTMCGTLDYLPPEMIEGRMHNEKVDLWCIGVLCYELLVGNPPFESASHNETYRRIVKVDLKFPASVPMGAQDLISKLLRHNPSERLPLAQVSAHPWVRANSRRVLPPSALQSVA
Chain of Hepatocyte growth factor receptor (P08581 whole entry): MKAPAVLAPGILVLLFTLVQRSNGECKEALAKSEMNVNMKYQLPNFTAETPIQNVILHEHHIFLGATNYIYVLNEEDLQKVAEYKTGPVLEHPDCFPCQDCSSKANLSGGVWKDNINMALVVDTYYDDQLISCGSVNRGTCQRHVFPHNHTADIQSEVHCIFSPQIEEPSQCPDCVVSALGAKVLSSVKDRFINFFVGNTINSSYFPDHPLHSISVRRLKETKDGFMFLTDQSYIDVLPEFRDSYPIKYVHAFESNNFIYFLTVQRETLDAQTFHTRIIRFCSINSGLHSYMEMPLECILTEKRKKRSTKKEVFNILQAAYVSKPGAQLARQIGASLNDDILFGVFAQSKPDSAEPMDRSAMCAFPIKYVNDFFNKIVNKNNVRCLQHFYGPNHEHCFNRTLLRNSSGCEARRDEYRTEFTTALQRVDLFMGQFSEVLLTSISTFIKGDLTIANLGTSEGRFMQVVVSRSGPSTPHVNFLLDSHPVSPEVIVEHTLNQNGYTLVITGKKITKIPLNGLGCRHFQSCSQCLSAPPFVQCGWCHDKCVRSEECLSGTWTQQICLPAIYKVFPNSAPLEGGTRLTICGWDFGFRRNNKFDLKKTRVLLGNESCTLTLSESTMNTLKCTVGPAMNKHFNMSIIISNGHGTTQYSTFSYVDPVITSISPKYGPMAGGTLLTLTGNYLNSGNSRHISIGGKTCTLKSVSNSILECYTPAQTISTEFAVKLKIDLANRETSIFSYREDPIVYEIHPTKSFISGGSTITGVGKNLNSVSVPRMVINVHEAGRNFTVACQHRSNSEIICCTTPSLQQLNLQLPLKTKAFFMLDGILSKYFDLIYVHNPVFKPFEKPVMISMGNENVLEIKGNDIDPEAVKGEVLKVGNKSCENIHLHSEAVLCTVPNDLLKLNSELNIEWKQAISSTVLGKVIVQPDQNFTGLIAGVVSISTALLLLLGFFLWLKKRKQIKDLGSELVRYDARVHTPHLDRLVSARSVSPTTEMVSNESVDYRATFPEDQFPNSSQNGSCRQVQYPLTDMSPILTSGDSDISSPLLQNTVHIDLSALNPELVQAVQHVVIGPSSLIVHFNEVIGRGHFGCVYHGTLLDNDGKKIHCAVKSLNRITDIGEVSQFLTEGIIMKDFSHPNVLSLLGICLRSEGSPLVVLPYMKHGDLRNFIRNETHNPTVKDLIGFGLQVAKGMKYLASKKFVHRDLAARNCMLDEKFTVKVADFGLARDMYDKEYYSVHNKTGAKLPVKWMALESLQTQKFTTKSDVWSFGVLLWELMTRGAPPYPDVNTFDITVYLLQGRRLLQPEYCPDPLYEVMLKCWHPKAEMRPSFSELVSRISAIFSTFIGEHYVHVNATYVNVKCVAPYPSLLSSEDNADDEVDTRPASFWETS

CC(C)(N)C(=O)NCCn1ccc2ncnc(Nc3ccc(Oc4cccc5sncc45)c(Cl)c3)c21
IC50 [1]: > 10 µM | IC50 [2]: > 10 µM | IC50 [3]: > 10 µM | IC50 [4]: > 10 µM | IC50 [5]: > 10 µM | inhibition at 0.25 h, 10 µM (CYP3A4): 21.2% | IC50 [6]: > 10 µM | IC50 [7]: > 10 µM | IC50 [8]: > 10 µM | T/C (CAL-27): -30% | IC50 [9]: > 10 µM | IC50 [10]: > 10 µM | IC50 [11]: 0.079 µM | IC50 (Focal adhesion kinase 1): > 10 µM | IC50 [12]: 2.1 µM | microsomal CLint at 1 µM [13]: 77 µL/min/mg | T/C [14]: -23% | IC50 [15]: > 10 µM | IC50 [16]: 8.4 µM | IC50 [17]: 3.9 µM | GI50 (BT-474): 0.002 µM | IC50 [18]: > 10 µM | IC50 (Aurora kinase B): > 10 µM | IC50 [19]: > 10 µM | IC50 [20]: > 10 µM | IC50 [21]: > 10 µM | IC50 (Angiopoietin-1 receptor): 3.2 µM | IC50 [22]: > 10 µM | IC50 [23]: > 10 µM | IC50 [24]: > 10 µM | IC50 [25]: 1.8 µM | IC50 [26]: 1.7 µM | microsomal CLint at 1 µM [27]: 88 µL/min/mg | IC50 [28]: 0.00098 µM | IC50 [29]: > 10 µM | IC50 [30]: > 10 µM | IC50 [31]: 7.1 µM | IC50 [32]: > 10 µM | IC50 [33]: > 10 µM | IC50 [34]: 3 µM

— ChEMBL document CHEMBL2046372, “Design and synthesis of pyrrolo[3,2-d]pyrimidine human epidermal growth factor receptor 2 (HER2)/epidermal growth factor receptor (EGFR) dual inhibitors: exploration of novel back-pocket binders” (J Med Chem, 2012)
